The subject of test [1] is Platelet. In words: Inhibition of adenosine diphosphate-induced platelet aggregation in pig blood. It counts as functional, cell-based. Conditions: Sus scrofa. The method in brief: (§1)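 Pig blood was spun at 1000g for 10 min to give PRP and at 1500g for 10 min to give PPP. PRP was adjusted to 2 × 10^8 platelets/ml with autologous PPP. The sample was preincubated with test agent or NS. Agonist final concentrations, each in NS: ADP 10 µM, AA 350 µM, PAF 0.1 µM, thrombin 0.1 U/ml. Optical aggregometry ran 5 min at 37 °C. Peak height gave maximal aggregation; % inhibition versus NS gave IC50.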

Test [2] relates to Platelet. Briefly: Inhibition of arachidonic acid-induced platelet aggregation in pig blood. It is filed as functional, cell-based. Conditions: Sus scrofa. The method in brief: as §1
For test [3], the system named is Platelet. Briefly: Inhibition of platelet-activating factor-induced platelet aggregation in pig blood. It counts as functional, cell-based. To be noted: Sus scrofa. The method in brief: as §1
Test [4] has as its system Platelet. In words: Inhibition of thrombin-induced platelet aggregation in pig blood. It counts as functional, cell-based. Conditions: Sus scrofa. The essentials:
as §1

Test [5] has as its system Rattus norvegicus. Briefly: Antithrombotic activity in Wistar rat assessed as wet thrombus weight at 5 umol/kg. It is filed as functional. The method in brief: (§2)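 Male Wistar rats (250–300 g) got the test agent orally, dissolved in NS and kept on ice; NS served as vehicle. After 45 min, rats were anesthetized with pentobarbital sodium (80.0 mg/kg ip). An extracorporeal carotid artery–jugular vein polyethylene cannula holding a weighed 6 cm thread was placed, and the wet thrombus weight on the thread was recorded.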

Test [6] has as its system Rattus norvegicus. In words: Antithrombotic activity in Wistar rat assessed as wet thrombus weight at 15 umol/kg. It is filed as functional. The method in brief:
as §2

Test [7] concerns Rattus norvegicus. In words: Antithrombotic activity in Wistar rat assessed as wet thrombus weight at 500 nmol/kg. It counts as functional. The essentials: (§3)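 Dose series (5 µmol/kg, 500 nmol/kg, 50 nmol/kg, 5 nmol/kg) given by intravenous injection to male Wistar rats (250–300 g) in an arteriovenous cannula model containing a weighed 6 cm thread. Anesthesia was pentobarbital sodium (80.0 mg/kg ip) with NS vehicle. Wet thrombus weight is given as mean ± SD, n = 12.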

Test [8] concerns Rattus norvegicus. In words: Antithrombotic activity in Wistar rat assessed as wet thrombus weight at 50 nmol/kg. It is filed as functional. The essentials: as §3
The subject of test [9] is Rattus norvegicus. Briefly: Antithrombotic activity in Wistar rat assessed as wet thrombus weight at 5 nmol/kg. It is filed as functional. The essentials: as §3
Test [10] concerns Rattus norvegicus. Briefly: Antithrombotic activity in Wistar rat assessed as wet thrombus weight at 110 x 5 umol/kg. It is filed as functional. The essentials: as §2
Test [11] has as its system Rattus norvegicus. In words: Antithrombotic activity in Wistar rat assessed as wet thrombus weight at 22 x 5 umol/kg. It counts as functional. The method in brief: as §2

SMILES strings stand for the structures. Square brackets hold non-standard residues; d marks the D form. Peptide text beside a SMILES is read from it. Tic = O=C(O)[C@@H]1Cc2ccccc2CN1

As for `CSCC[C@H](N)C(=O)N1Cc2ccccc2C[C@H]1C(=O)O` (H-Met-[Tic]-OH), the 50% inhibitory concentration (IC50) with Platelet [1] was 265 nM; in the test on Platelet [2], 430 nM; with Platelet [3] it was 409 nM; in the test on Platelet [4], 607 nM. Further, in the test with Rattus norvegicus [5], the Activity is given as 19.56 mg.
With `N[C@@H](Cc1c[nH]c2ccccc12)C(=O)N1Cc2ccccc2C[C@H]1C(=O)O` (H-Trp-[Tic]-OH), the IC50 was found to be 194 nM in the test with Platelet [1], 572 nM with Platelet [2], 422 nM in the test on Platelet [3] and 720 nM in the test on Platelet [4]. The Activity in the test with Rattus norvegicus [5] was 19.47 mg.
In the case of `N[C@@H](Cc1c[nH]cn1)C(=O)N1Cc2ccccc2C[C@H]1C(=O)O` (H-His-[Tic]-OH), the concentration for half-maximal inhibition (IC50) in the test with Platelet [1] amounted to 324 nM; in the test with Platelet [2], 521 nM; with Platelet [3], 670 nM; in the test with Platelet [4], 684 nM. Besides, in the test with Rattus norvegicus [5], the Activity amounted to 21.78 mg.
Consider `O=C(O)[C@@H]1Cc2ccccc2CN1`, for which the half-maximal inhibitory concentration (IC50) was 552 nM with Platelet [1], 452 nM with Platelet [2], 960 nM in the test on Platelet [3] and 882 nM in the test on Platelet [4]. Besides, the Activity in the test with Rattus norvegicus [6] was found to be 21.52 mg; in the test with Rattus norvegicus [5], 26.88 mg.
On to `NC(=O)C[C@H](N)C(=O)N1Cc2ccccc2C[C@H]1C(=O)O` (H-Asn-[Tic]-OH), for which the IC50 in the test on Platelet [1] is 534 nM; in the test on Platelet [2], 407 nM; in the test on Platelet [3], 360 nM; in the test on Platelet [4] it was 495 nM. In the test with Rattus norvegicus [5], the Activity is recorded as 22.66 mg.
`N[C@@H](CO)C(=O)N1Cc2ccccc2C[C@H]1C(=O)O` (H-Ser-[Tic]-OH): the IC50 stood at 103 nM in the test on Platelet [1], 215 nM in the test with Platelet [2], 267 nM in the test on Platelet [3] and 498 nM in the test with Platelet [4]. For the same molecule, the Activity with Rattus norvegicus [5] turned out to be 18 mg; with Rattus norvegicus [7], 18.31 mg; in the test on Rattus norvegicus [8] it was 22.54 mg; in the test with Rattus norvegicus [9], 28.58 mg.
Turning to `N[C@@H](Cc1ccc(O)cc1)C(=O)N1Cc2ccccc2C[C@H]1C(=O)O` (H-Tyr-[Tic]-OH), the IC50 worked out at 327 nM in the test with Platelet [1], 526 nM with Platelet [2], 668 nM with Platelet [3] and 738 nM with Platelet [4]. Besides, the Activity with Rattus norvegicus [5] turned out to be 20.92 mg.
The corresponding values for `CC(C)[C@H](N)C(=O)N1Cc2ccccc2C[C@H]1C(=O)O` (H-Val-[Tic]-OH) are 389 nM, 666 nM, 632 nM, 653 nM and 20.12 mg.
The corresponding values for `NCCCC[C@H](N)C(=O)N1Cc2ccccc2C[C@H]1C(=O)O` (H-Lys-[Tic]-OH) are 323 nM, 344 nM, 472 nM, 829 nM and 21.31 mg.
In the case of `C[C@@H](O)[C@H](N)C(=O)N1Cc2ccccc2C[C@H]1C(=O)O` (H-Thr-[Tic]-OH), the IC50 in the test on Platelet [1] turned out to be 240 nM; in the test on Platelet [2] it was 535 nM; in the test on Platelet [3], 404 nM; in the test with Platelet [4], 879 nM. Moreover, the Activity in the test with Rattus norvegicus [5] turned out to be 20.73 mg.
The corresponding values for `NCC(=O)N1Cc2ccccc2C[C@H]1C(=O)O` (H-Gly-[Tic]-OH) are 365 nM, 423 nM, 875 nM, 761 nM and 21.17 mg.
On to `NC(=O)CC[C@H](N)C(=O)N1Cc2ccccc2C[C@H]1C(=O)O` (H-Gln-[Tic]-OH), for which the half-maximal inhibitory concentration (IC50) is 302 nM with Platelet [1], 351 nM with Platelet [2], 392 nM with Platelet [3] and 555 nM in the test on Platelet [4]. Also, in the test on Rattus norvegicus [5], the Activity came out at 21.3 mg.
The corresponding values for `CC[C@H](C)[C@H](N)C(=O)N1Cc2ccccc2C[C@H]1C(=O)O` (H-Ile-[Tic]-OH) are 315 nM, 465 nM, 831 nM, 674 nM and 21.14 mg.
With `CC(=O)Oc1ccccc1C(=O)O` [ASPIRIN], the Activity in the test on Rattus norvegicus [10] was 13.22 mg; with Rattus norvegicus [11], 27.6 mg.
Regarding `O=C(O)[C@@H]1Cc2ccccc2CN1C(=O)[C@@H]1CCCN1` (H-Pro-[Tic]-OH), the IC50 in the test on Platelet [1] came to 373 nM; with Platelet [2] it was 382 nM; in the test on Platelet [3], 507 nM; in the test with Platelet [4], 590 nM. In the test on Rattus norvegicus [5], the Activity worked out at 21.09 mg.
The corresponding values for `N[C@@H](Cc1ccccc1)C(=O)N1Cc2ccccc2C[C@H]1C(=O)O` (H-Phe-[Tic]-OH) are 370 nM, 573 nM, 527 nM, 851 nM and 22.23 mg.
The corresponding values for `N=C(N)NCCC[C@H](N)C(=O)N1Cc2ccccc2C[C@H]1C(=O)O` (H-Arg-[Tic]-OH) are 210 nM, 217 nM, 517 nM, 565 nM and 20.06 mg.
The corresponding values for `N[C@@H](CC(=O)O)C(=O)N1Cc2ccccc2C[C@H]1C(=O)O` (H-Asp-[Tic]-OH) are 345 nM, 369 nM, 383 nM, 902 nM and 20.3 mg.
As to `CC(C)C[C@H](N)C(=O)N1Cc2ccccc2C[C@H]1C(=O)O` (H-Leu-[Tic]-OH), the IC50 with Platelet [1] was 336 nM; in the test on Platelet [2], 238 nM; in the test with Platelet [3] it was 892 nM; with Platelet [4] it was 730 nM. Besides, the Activity in the test with Rattus norvegicus [5] was determined as 19.12 mg.
The corresponding values for `C[C@H](N)C(=O)N1Cc2ccccc2C[C@H]1C(=O)O` (H-Ala-[Tic]-OH) are 651 nM, 440 nM, 945 nM, 741 nM and 20.3 mg.
For `O=C(O)[C@@H]1Cc2c([nH]c3ccccc23)CN1` [CYCLOMETHYLTRYPTOPHAN], the IC50 in the test on Platelet [1] stood at 3320 nM; with Platelet [2], 3430 nM; in the test on Platelet [3], 3180 nM; with Platelet [4], 3290 nM.
As for `N[C@@H](CCC(=O)O)C(=O)N1Cc2ccccc2C[C@H]1C(=O)O` (H-Glu-[Tic]-OH), the half-maximal inhibitory concentration (IC50) in the test on Platelet [1] is 494 nM; with Platelet [2], 298 nM; in the test with Platelet [3], 544 nM; with Platelet [4], 589 nM. Further, in the test on Rattus norvegicus [5], the Activity was 20.87 mg.

The values are drawn from ChEMBL document CHEMBL1142506, “(3S)-N-(L-Aminoacyl)-1,2,3,4-tetrahydroisoquinolines, a class of novel antithrombotic agents: synthesis, bioassay, 3D QSAR, and ADME analysis” (Bioorg Med Chem, 2008).
